The source made the active and inactive calls. The rule behind the calls is not given here.
What was measured:
COLO 205 [1] = assay: Cytotoxicity against human COLO205 cells after 24 hrs by MTT assay; format: functional, cell-based; conditions: COLO 205, 24 h
Summary of the method: (§1)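 Colon cancer cells were incubated with the substances for 24 h. Viability was then read by MTT assay 48 h after incubation. IC₅₀ values are mean SD, n ≥ 3.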

HT-29 [2] = assay: Cytotoxicity against human HT-29 cells after 24 hrs by MTT assay; format: functional, cell-based; conditions: HT-29, 24 h; summary of the method: as §1
COLO 205 [3] = assay: Induction of apoptosis in human COLO205 cells assessed as complete cell death at 100 uM; format: functional, cell-based
[4] = tested on: secretory phospholipase A2; assay: Chemical stability of the compound in presence of snake venom secretory phospholipase A2 after 48 hrs by MALDI-TOF MS analysis; format: physicochemical; conditions: read-out: Stability
Summary of the method: (§2)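 Formulated lipid suspensions (extruded through a 100 nm filter) were incubated with purified snake venom sPLA₂ (Agkistrodon piscivorus piscivorus and Naja mossambica mossambica) with stirring at 37 °C. Samples were taken at 2, 24 and 48 h for MALDI-TOF MS. The matrix was DHB and CF₃COONa in methanol with DPPG as internal standard. Hydrolysis was estimated as conversion of the conjugate.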

COLO 205 [5] = assay: Induction of apoptosis in human COLO205 cells at 20 uM; format: functional, cell-based
HT-29 [6] = assay: Cytotoxicity against human HT-29 cells after 24 hrs by MTT assay in presence of snake venom secretory phospholipase A2; format: functional, cell-based; conditions: HT-29, 24 h
[7] = Chemical stability of the compound in presence of snake venom secretory phospholipase A2 after 24 hrs by MALDI-TOF MS analysis; format: physicochemical; summary of the method: as §2

Structure (SMILES)	IC50 (COLO 205 [1]) [µM]	IC50 (HT-29 [2]) [µM]	Activity (COLO 205 [3])	remaining at 48 h [4] [%]	Activity (COLO 205 [5])	IC50 (HT-29 [6]) [µM]	Stability [7]
CCCCC/C=C/C=C1\C(=O)C=C[C@@H]1C/C=C/CCCC(=O)O	4	1.6	–	–	–	–	–
CCCCC/C=C/C=C1\C(=O)C=C[C@H]1C/C=C/CCCC(=O)O[C@H](COCCCCCCCCCCCCCCCCCC)COP(=O)(O)OC[C@@H](O)CO	9	6	Active	70	Active	2.2	–
CCCCC/C=C/C=C1\C(=O)C=C[C@H]1C/C=C/CCCC(=O)O[C@H](COC(=O)CCCCCCCCCCCCCCCCC)COP(=O)([O-])OC[C@@H](O)CO.[Na+]	17	32	Active	–	Active	6.4	Unstable

Source: ChEMBL document CHEMBL1208725, “Prostaglandin phospholipid conjugates with unusual biophysical and cytotoxic properties” (Bioorg Med Chem Lett, 2010)
